Measurements from ChEMBL document CHEMBL3352316, “Optimization of physicochemical properties and safety profile of novel bacterial topoisomerase type II inhibitors (NBTIs) with activity against Pseudomonas aeruginosa” (Bioorg Med Chem, 2014).
In brackets after ≈: the same amount, converted by molar mass.

What was measured:
[1] = Aqueous solubility of the compound; assay type: physicochemical; conditions: buffer
Escherichia coli = assay: Antimicrobial activity against Escherichia coli W3110 after 18 to 20 hrs by broth microdilution; assay type: functional; conditions: K-12 substr. W3110
Summary of the method: (§1)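 Broth microdilution followed CLSI guidelines in Mueller Hinton broth. Inocula were grown 18–20 h at 35 °C on blood agar. Compound in DMSO was tested in doubling dilutions from 64 to 0.06 µg/mL, at 2% DMSO final. Plates were incubated 18–20 h and read at OD 620 nm. MIC was taken as the concentration giving >90% growth inhibition.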

[2] = Inhibition of Escherichia coli topoisomerase IV ATPase activity
Klebsiella pneumoniae = assay: Antimicrobial activity against Klebsiella pneumoniae after 18 to 20 hrs by broth microdilution; assay type: functional; summary of the method: as §1
[3] = Clearance in rat at 10 mg/kg, iv; assay type: ADME, organism-based; design: dose 10 mg/kg, route intravenous; conditions: in vivo
Summary of the method: (§2)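 Male rats (Wistar Han) and Beagle dogs received 10 mg/kg as a 15 min iv infusion. Serial 200 µL whole-blood samples were taken from 0 to 24 h. Plasma levels were measured by LC–MS/MS against a standard curve after methanol protein precipitation. Parameters were estimated non-compartmentally.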

[4] = Clearance in beagle dog at 10 mg/kg, iv; assay type: ADME, organism-based, Canis lupus familiaris; design: dose 10 mg/kg, route intravenous; conditions: in vivo; summary of the method: as §2
[5] = AUC in beagle dog at 10 mg/kg, iv; assay type: ADME, organism-based, Canis lupus familiaris; design: dose 10 mg/kg, route intravenous; conditions: plasma; summary of the method: as §2
[6] = target: T1, Potassium voltage-gated channel subfamily KQT member 1 (Homo sapiens, UniProt P51787); assay: Inhibition of potassium channel IKs (unknown origin)
T1 sequence (P51787 whole entry): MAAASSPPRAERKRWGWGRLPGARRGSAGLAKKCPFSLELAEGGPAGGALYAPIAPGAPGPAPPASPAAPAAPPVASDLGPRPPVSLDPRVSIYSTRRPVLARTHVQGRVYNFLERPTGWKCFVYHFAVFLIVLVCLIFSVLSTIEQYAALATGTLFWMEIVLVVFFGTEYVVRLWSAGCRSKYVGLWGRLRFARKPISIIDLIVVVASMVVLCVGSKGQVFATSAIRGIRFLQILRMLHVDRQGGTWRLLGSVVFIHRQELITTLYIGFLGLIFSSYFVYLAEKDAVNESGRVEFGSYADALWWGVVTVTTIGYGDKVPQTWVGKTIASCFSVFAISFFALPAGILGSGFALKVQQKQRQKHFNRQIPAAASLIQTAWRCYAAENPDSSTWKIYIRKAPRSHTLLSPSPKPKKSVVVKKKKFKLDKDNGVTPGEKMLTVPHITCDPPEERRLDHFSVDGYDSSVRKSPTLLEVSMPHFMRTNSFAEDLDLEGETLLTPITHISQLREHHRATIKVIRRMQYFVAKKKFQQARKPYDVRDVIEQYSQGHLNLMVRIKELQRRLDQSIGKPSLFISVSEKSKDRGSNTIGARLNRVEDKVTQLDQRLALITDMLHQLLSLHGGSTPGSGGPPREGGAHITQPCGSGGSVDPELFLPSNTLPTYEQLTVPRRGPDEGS
Summary of the method: (§3)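 Automated IonWorks patch clamp was run on CHO or HEK cells expressing each channel. A channel-specific voltage pulse was applied before compound and again about 3 min after addition.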

[7] = target: T2, A-type voltage-gated potassium channel KCND3 (Homo sapiens, UniProt Q9UK17); assay: Inhibition of potassium channel Kv4.3 (unknown origin); summary of the method: as §3
T2 sequence (Q9UK17 whole entry): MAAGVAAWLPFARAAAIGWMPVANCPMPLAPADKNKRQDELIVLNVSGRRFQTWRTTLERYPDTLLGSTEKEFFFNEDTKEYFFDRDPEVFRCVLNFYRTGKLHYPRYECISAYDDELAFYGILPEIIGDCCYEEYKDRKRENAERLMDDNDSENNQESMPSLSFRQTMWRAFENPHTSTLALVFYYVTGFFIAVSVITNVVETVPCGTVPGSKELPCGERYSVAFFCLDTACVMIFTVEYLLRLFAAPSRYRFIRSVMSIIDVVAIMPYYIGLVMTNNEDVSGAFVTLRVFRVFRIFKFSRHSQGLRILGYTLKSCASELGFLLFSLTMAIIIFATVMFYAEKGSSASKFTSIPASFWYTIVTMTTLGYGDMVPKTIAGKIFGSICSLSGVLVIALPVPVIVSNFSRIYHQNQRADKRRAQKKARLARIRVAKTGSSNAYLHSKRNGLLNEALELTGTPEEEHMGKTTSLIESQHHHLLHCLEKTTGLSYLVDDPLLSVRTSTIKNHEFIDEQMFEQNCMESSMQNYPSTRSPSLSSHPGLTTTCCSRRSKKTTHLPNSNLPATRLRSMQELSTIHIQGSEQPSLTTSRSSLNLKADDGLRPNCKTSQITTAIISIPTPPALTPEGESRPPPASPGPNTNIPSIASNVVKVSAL

[8] = target: Sodium channel protein type 5 subunit alpha (Homo sapiens, UniProt Q14524); assay: Inhibition of […] channel Nav1.5 (unknown origin); summary of the method: as §3
Chain of Sodium channel protein type 5 subunit alpha (Q14524 whole entry): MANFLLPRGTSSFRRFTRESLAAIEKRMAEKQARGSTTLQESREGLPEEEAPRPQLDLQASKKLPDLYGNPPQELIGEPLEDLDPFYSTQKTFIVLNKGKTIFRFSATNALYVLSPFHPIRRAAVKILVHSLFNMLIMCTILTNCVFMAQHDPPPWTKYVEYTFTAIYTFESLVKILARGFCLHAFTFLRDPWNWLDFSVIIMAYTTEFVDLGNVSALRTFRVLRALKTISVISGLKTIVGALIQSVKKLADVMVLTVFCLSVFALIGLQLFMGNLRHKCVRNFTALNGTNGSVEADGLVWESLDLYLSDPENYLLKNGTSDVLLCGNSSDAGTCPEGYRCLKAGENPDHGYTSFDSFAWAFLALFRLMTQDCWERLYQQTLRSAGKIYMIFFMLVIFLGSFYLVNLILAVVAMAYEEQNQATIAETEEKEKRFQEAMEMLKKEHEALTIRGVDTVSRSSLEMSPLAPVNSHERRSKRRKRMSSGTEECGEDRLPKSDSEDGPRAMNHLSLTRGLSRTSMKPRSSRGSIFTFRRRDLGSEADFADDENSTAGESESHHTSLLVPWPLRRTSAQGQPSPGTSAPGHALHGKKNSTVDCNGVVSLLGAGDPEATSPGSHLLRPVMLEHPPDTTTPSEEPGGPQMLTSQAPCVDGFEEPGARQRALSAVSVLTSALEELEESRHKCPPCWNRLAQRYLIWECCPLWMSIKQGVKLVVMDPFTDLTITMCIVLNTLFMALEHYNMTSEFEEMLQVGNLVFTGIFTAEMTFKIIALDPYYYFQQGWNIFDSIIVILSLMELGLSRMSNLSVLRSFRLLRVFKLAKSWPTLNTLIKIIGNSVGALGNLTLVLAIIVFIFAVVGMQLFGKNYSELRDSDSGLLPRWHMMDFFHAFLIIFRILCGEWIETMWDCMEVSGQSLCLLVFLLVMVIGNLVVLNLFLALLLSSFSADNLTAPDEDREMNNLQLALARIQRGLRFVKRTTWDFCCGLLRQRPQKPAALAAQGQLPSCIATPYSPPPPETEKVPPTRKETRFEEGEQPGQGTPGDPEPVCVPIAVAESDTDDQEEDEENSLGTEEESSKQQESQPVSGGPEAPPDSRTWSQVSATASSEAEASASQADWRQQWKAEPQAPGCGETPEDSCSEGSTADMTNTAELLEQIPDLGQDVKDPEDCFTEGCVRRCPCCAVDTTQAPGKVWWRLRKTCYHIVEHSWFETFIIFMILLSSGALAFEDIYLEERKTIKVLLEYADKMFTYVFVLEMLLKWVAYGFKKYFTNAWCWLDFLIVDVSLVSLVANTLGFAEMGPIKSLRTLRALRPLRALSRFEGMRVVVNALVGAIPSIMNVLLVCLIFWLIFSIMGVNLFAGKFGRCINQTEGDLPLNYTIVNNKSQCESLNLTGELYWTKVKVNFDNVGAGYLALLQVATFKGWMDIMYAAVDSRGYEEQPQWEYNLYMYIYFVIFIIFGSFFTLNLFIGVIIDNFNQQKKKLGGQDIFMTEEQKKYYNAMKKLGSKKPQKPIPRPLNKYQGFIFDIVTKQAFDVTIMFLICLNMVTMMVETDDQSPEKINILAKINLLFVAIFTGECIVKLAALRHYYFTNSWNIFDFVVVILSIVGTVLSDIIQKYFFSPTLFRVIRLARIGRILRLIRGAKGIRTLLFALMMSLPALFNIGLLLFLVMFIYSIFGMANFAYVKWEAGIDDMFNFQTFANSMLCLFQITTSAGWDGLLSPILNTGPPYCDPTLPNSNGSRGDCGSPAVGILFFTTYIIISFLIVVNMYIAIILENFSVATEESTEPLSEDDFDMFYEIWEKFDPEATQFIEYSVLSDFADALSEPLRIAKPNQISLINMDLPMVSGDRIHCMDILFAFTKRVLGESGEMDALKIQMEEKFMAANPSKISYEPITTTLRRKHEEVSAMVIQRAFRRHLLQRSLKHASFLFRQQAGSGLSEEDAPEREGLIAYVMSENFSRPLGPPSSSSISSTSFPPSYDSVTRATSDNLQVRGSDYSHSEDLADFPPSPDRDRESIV

[9] = target: Voltage-dependent L-type calcium channel subunit alpha-1C (Homo sapiens, UniProt Q13936); assay: Inhibition of […] channel Cav1.2 (unknown origin); summary of the method: as §3
Chain of Voltage-dependent L-type calcium channel subunit alpha-1C (Q13936 whole entry): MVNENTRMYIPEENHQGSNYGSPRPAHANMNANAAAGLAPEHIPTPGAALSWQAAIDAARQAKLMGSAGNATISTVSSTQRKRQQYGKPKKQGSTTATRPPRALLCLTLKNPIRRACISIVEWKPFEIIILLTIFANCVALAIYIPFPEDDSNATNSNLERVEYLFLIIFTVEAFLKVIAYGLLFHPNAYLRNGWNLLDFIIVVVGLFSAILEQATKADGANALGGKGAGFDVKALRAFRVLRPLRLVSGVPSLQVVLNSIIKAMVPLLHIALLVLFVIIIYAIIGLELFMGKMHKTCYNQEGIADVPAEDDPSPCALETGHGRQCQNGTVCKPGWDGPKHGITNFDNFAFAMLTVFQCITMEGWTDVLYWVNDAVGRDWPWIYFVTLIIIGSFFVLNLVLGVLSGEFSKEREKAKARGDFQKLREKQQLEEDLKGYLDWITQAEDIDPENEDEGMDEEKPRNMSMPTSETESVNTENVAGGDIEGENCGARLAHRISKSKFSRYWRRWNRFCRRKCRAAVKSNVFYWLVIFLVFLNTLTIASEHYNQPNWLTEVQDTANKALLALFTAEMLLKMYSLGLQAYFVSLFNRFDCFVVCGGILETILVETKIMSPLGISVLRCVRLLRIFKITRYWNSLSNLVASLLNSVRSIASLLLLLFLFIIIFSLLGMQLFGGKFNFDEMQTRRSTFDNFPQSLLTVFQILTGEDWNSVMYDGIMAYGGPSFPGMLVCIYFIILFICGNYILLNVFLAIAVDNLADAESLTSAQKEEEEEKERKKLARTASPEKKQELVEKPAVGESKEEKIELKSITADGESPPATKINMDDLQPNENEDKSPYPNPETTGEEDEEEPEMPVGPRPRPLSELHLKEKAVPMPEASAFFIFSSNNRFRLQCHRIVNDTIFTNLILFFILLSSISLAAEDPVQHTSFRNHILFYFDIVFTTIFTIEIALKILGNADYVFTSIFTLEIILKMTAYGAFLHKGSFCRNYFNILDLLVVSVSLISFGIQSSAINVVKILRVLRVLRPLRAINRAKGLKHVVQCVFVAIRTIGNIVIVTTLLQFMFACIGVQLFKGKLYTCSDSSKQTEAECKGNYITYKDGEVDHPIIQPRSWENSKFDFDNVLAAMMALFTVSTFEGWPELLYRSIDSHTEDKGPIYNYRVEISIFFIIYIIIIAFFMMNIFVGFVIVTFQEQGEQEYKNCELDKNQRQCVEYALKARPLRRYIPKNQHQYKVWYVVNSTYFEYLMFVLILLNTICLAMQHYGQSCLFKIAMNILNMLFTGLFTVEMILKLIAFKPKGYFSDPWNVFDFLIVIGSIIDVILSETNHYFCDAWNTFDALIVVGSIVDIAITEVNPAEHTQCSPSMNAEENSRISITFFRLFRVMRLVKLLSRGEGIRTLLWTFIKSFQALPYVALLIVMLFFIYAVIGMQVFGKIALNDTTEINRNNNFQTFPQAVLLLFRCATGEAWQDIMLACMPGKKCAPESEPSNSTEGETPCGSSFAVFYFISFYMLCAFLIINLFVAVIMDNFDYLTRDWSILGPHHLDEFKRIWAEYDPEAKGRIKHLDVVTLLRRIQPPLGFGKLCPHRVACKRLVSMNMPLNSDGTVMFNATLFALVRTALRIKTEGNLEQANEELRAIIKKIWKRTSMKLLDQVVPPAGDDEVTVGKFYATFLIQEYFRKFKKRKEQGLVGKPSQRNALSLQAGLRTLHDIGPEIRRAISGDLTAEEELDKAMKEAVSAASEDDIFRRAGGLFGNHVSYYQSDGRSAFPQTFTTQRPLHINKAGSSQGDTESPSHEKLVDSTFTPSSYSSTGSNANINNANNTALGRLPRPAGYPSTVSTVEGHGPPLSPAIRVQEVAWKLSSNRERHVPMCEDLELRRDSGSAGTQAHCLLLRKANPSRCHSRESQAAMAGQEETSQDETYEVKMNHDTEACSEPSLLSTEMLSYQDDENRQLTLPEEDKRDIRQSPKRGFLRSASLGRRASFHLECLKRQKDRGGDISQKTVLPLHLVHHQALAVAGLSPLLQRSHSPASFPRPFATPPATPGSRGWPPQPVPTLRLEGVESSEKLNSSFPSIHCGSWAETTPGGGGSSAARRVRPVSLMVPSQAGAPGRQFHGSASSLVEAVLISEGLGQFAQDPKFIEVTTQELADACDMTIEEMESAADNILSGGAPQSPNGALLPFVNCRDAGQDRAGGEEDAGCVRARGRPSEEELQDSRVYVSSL

solubility [1] | MIC90 (Escherichia coli) | IC50 [2] | MIC90 (Klebsiella pneumoniae) | clearance [3] | clearance [4] | AUC [5] | IC50 [6] | IC50 [7] | SMILES | IC50 [8] | IC50 [9]
> 333 µM | < 0.06 µg/mL | 0.003 µM | 16 µg/mL (≈ 34.2 µM) | 46 mL/min/kg | 14 mL/min/kg | 12000 ng·h/mL | > 333 µM | > 100 µM | N[C@@H](Cn1c(=O)cnc2ccc(F)cc21)[C@H]1CC[C@H](NCc2ncc3c(n2)NC(=O)CO3)CC1 | > 333 µM | > 333 µM
> 333 µM | 0.13 µg/mL (≈ 0.28 µM) | 0.0022 µM | 4 µg/mL (≈ 8.61 µM) | 252 mL/min/kg | 8.5 mL/min/kg | 6800 ng·h/mL | > 100 µM | > 100 µM | COc1ccc2ncc(=O)n(CCN3CCC(NCc4ccc5c(n4)NC(=O)CO5)CC3)c2c1 | 92 µM | > 333 µM
